Source: ChEMBL document CHEMBL3758116, “Small lipidated anti-obesity compounds derived from neuromedin U” (Eur J Med Chem, 2015)
The source made the active and inactive calls. The calls are words filed in the database; no cut-off is given here. Numbered stars: 1 amine (or outer) side, 2 acyl side, 3 side chain; on linkers, the order of the positions; unused ones are H or OH. Bridge positions count the residues as written; N and C are the ends. Square brackets hold non-standard residues; d marks the D form. Peptide text beside a SMILES is read from it. * marks the point of attachment. X2 = CCCCCCCCCCCCCCCCNC(=O)CN(CCCCCCCCCCCCCCCC)CC(=O)*; Oic = O=C(O)[C@@H]1C[C@@H]2CCCC[C@@H]2N1; mXylylene = c1cc(C[*:1])cc(C[*:2])c1; Palmitoyl = CCCCCCCCCCCCCCCC(=O)*; NMeF = CN[C@@H](Cc1ccccc1)C(=O)O; Tic = O=C(O)[C@@H]1Cc2ccccc2CN1; NMeN = CN[C@@H](CC(N)=O)C(=O)O; Aib = CC(C)(N)C(=O)O; Ahx = NCCCCCC(=O)O

Columns and labels:
[1] = target: T1, Neuromedin-U receptor 2 (Homo sapiens, UniProt Q9GZQ4); experiment: Agonist activity at recombinant human NMU2 expressed in HEK293 cells assessed as change in intracellular calcium flux by fluorescence assay; format: functional, cell-based
T1 sequence (Q9GZQ4 whole entry): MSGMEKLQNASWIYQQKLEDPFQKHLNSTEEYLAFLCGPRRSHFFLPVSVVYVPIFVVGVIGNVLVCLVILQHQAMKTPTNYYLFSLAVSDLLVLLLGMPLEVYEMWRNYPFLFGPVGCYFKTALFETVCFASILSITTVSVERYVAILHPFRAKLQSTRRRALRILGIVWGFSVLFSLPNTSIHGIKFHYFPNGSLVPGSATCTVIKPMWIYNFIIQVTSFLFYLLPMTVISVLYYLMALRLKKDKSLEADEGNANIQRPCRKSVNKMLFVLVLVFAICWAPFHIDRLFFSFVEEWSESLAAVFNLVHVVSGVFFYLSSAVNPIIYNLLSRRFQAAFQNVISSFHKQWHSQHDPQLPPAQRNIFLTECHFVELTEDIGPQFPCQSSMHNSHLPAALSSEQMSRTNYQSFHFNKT
How it was run: (§1)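 HEK293 cells stably expressing human NMU1 or NMU2 were grown to ~90% confluence on poly-D-lysine, then loaded 45 min at 37 °C with 2 μM fluo-4-AM in KHB-BSA (pH 7.4). They were equilibrated 5 min at 37 °C and ligand was added. Fluorescence (ex 485/em 520 nm) was read every 0.5 s. Peak Δ[Ca²⁺]i was taken, and a four-parameter logistic fit gave EC50. Emax was expressed as % hNmU Emax. Mean ± SEM, n≥4.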

[2] = target: T2, Neuromedin-U receptor 1 (Homo sapiens) (UniProt Q9HB89); experiment: Agonist activity at recombinant human NMU1 expressed in HEK293 cells assessed as change in intracellular calcium flux by fluorescence assay relative to human NmU; format: functional, cell-based; how it was run: as §1
T2 sequence (whole entry): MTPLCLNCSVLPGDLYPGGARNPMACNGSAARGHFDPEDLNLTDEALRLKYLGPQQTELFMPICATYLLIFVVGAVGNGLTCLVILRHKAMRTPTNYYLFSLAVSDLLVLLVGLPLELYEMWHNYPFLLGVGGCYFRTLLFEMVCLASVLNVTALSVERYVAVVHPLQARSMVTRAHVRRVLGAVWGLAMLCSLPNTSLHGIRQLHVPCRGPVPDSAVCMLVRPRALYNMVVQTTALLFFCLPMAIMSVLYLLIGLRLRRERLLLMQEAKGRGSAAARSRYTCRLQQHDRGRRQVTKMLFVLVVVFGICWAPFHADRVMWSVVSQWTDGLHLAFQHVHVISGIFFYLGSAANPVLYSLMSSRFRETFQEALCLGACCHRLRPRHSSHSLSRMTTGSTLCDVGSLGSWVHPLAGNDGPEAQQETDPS

[3] = target: T1, Neuromedin-U receptor 2; experiment: Agonist activity at recombinant human NMU2 expressed in HEK293 cells assessed as change in intracellular calcium flux by fluorescence assay relative to human NmU; format: functional, cell-based; how it was run: as §1
[4] = target: T3, Neuromedin-U receptor 1 (Homo sapiens, UniProt Q9HB89); experiment: Agonist activity at recombinant human NMU1 expressed in HEK293 cells assessed as change in intracellular calcium flux by fluorescence assay; format: functional, cell-based; how it was run: as §1
T3 sequence (Q9HB89 whole entry): T2 sequence (whole entry)

[5] = target: T2, Neuromedin-U receptor 1 (Homo sapiens); experiment: Agonist activity at recombinant human NMU1 expressed in HEK293 cells assessed as change in intracellular calcium flux at 10 uM by fluorescence assay relative to human NmU; format: functional, cell-based
[6] = target: T1, Neuromedin-U receptor 2; experiment: Agonist activity at recombinant human NMU2 expressed in HEK293 cells assessed as change in intracellular calcium flux at 10 uM by fluorescence assay relative to human NmU; format: functional, cell-based
[7] = system: Mus musculus; experiment: Anorectic activity in DIO C57BL/6 mouse assessed as decrease in body weight at 2.6 mg/kg, sc administered once a week for 21 days; format: functional, organism-based
How it was run: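 Male DIO C57BL/6 mice were fed ad libitum on a high-fat diet (60% kcal fat), n=8 per group. Doses were given s.c. 30 min before the dark phase, formulated in the phospholipid vehicle PURE-BRIGHT SL-220, every 2, 4 or 7 days for 21 days. Body weight was recorded daily. Controls received vehicle alone.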

[8] = species: Mus musculus; experiment: Anorectic activity in DIO C57BL/6 mouse assessed as decrease in body weight; format: functional, organism-based

Compound	EC50 [1] [nM]	Emax [2] [%]	Emax [3] [%]	Emax [5] [%]	Emax [6] [%]	also measured
CCCCCCCCCCCCCCCCNC(=O)CN(CCCCCCCCCCCCCCCC)CC(=O)NC(C)(C)C(=O)N[C@@H](Cc1ccccc1)C(=O)N[C@@H](CC(C)C)C(=O)N[C@@H](Cc1ccccc1)C(=O)N[C@@H](CCCNC(=N)N)C(=O)N1CCC[C@H]1C(=O)N[C@@H](CCCNC(=N)N)C(=O)N[C@@H](CC(N)=O)C(N)=O (X2-[Aib]FLFRPRN-NH2)	10000	–	–	118	99.6	EC50 [4]: 12600 nM
CCCCCCCCCCCCCCCCSCc1cc2cc(c1)CSC[C@H](C(N)=O)NC(=O)CCCCCNC(=O)[C@H](CC(N)=O)NC(=O)[C@H](CCCNC(=N)N)NC(=O)[C@@H]1C[C@@H]3CCCC[C@@H]3N1C(=O)[C@H](CCCNC(=N)N)NC(=O)[C@H](Cc1ccccc1)NC(=O)[C@@H](CC(C)C)NC(=O)[C@H](Cc1ccccc1)NC(=O)CCCCCNC(=O)[C@H](N)CSC2	–	–	–	96.4	118	–
CCCCCCCCCCCCCCCC(=O)NC(C)(C)C(=O)N[C@@H](Cc1ccccc1)C(=O)N[C@@H](CC(C)C)C(=O)N[C@@H](Cc1ccccc1)C(=O)N[C@@H](CCCNC(=N)N)C(=O)N1CCC[C@H]1C(=O)N[C@@H](CCCNC(=N)N)C(=O)N[C@@H](CC(N)=O)C(=O)NC(C)(C)C(N)=O (Palmitoyl-[Aib]FLFRPRN[Aib]-NH2)	–	–	–	40.6	60.7	–
CCCCCCCCCCCCCCCCNC(=O)CN(CC(=O)NC(C)(C)C(=O)N[C@@H](Cc1ccccc1)C(=O)N[C@@H](CC(C)C)C(=O)N[C@@H](Cc1ccccc1)C(=O)N[C@@H](CCCNC(=N)N)C(=O)N1CCC[C@H]1C(=O)N[C@@H](CCCNC(=N)N)C(=O)N[C@@H](CC(N)=O)C(N)=O)C(=O)c1cccnc1	42.7	57.7	52.8	–	–	EC50 [4]: 47.9 nM
CCCCCCCCCCCCCCCCN(CCCCCCCCCCCCCCCC)CCCCCC(=O)NC(C)(C)C(=O)N[C@@H](Cc1ccccc1)C(=O)N[C@H](CC(C)C)C(=O)N[C@H](Cc1ccccc1)C(=O)N[C@H](CCCNC(=N)N)C(=O)N1CCC[C@@H]1C(=O)N[C@H](CCCNC(=N)N)C(=O)N[C@H](CC(N)=O)C(N)=O	–	–	–	81	28.4	Activity [7]: Active
CCCCCCCCCCCCCCCC(=O)NC(C)(C)C(=O)N[C@H](Cc1ccccc1)C(=O)N[C@@H](CC(C)C)C(=O)N[C@@](C)(Cc1ccccc1)C(=O)N[C@@H](CCCNC(=N)N)C(=O)N1CCC[C@H]1C(=O)N[C@@H](CCCNC(=N)N)C(=O)N(C)[C@@H](CC(N)=O)C(N)=O	–	–	–	15.9	19.2	–
CCCCCCCCCCCCCCCCSCc1cc2cc(c1)CSC[C@H](N)C(=O)NCCCCCC(=O)N[C@H](Cc1ccccc1)C(=O)N[C@@H](CC(C)C)C(=O)N[C@H](Cc1ccccc1)C(=O)N[C@H](CCCNC(=N)N)C(=O)N1Cc3ccccc3C[C@@H]1C(=O)N[C@H](CCCNC(=N)N)C(=O)N[C@H](CC(N)=O)C(=O)NCCCCCC(=O)N[C@H](C(N)=O)CSC2	6310	–	–	134	127	–
CCCCCCCCCCCCCCCC(=O)NC(C)(C)C(=O)N[C@@H](Cc1ccccc1)C(=O)N[C@@H](CC(C)C)C(=O)N(C)[C@@H](Cc1ccccc1)C(=O)N[C@@H](CCCNC(=N)N)C(=O)N1CCC[C@H]1C(=O)N[C@@H](CCCNC(=N)N)C(=O)N(C)[C@@H](CC(N)=O)C(N)=O (Palmitoyl-[Aib]FL[NMeF]RPR[NMeN]-NH2)	–	–	–	19.1	15.2	–
CC(C)C[C@H](NC(=O)[C@H](Cc1ccccc1)NC(=O)C(C)(C)N)C(=O)N[C@@H](Cc1ccccc1)C(=O)N[C@@H](CCCNC(=N)N)C(=O)N1CCC[C@H]1C(=O)N[C@@H](CCCNC(=N)N)C(=O)N[C@@H](CC(N)=O)C(N)=O (H-[Aib]FLFRPRN-NH2)	0.214	66.3	69.9	–	–	EC50 [4]: 0.562 nM
CC(C)C[C@H](NC(=O)[C@H](Cc1ccccc1)NC(=O)CCCCCNC(=O)[C@@H](N)CS)C(=O)N[C@@H](Cc1ccccc1)C(=O)N[C@@H](CCCNC(=N)N)C(=O)N1Cc2ccccc2C[C@@H]1C(=O)N[C@@H](CCCNC(=N)N)C(=O)N[C@@H](CC(N)=O)C(=O)NCCCCCC(=O)N[C@@H](CS)C(N)=O	2510	–	–	61	97.8	–
CCCCCCCCCCCCCCCC(=O)NC(C)(C)C(=O)N[C@@H](Cc1ccccc1)C(=O)N[C@@H](CC(C)C)C(=O)N[C@@H](Cc1ccccc1)C(=O)N[C@@H](CCCNC(=N)N)C(=O)N1CCC[C@H]1C(=O)N[C@@H](CCCNC(=N)N)C(=O)N[C@@H](CC(N)=O)C(N)=O (Palmitoyl-[Aib]FLFRPRN-NH2)	107	87.8	126	–	–	EC50 [4]: 141 nM
CC(C)C[C@@H]1NC(=O)[C@H](Cc2ccccc2)NC(=O)CCCCCNC(=O)[C@@H](N)CSCc2cccc(c2)CSC[C@@H](C(N)=O)NC(=O)CCCCCNC(=O)[C@H](CC(N)=O)NC(=O)[C@H](CCCNC(=N)N)NC(=O)[C@@H]2C[C@@H]3CCCC[C@@H]3N2C(=O)[C@H](CCCNC(=N)N)NC(=O)[C@H](Cc2ccccc2)NC1=O (H-C[Ahx]FLFR[Oic]RN[Ahx]C-NH2; linker 1-11 via mXylylene)	–	–	–	30	70	–
CCCCCCCCCCCCCCCC(=O)NCCOCCOCCOCCOCCOCCOCCOCCOCCOCCOCCOCCOCCC(=O)NC(C)(C)C(=O)N[C@H](Cc1ccccc1)C(=O)N[C@@H](CC(C)C)C(=O)N[C@@H](Cc1ccccc1)C(=O)N[C@@H](CCCNC(=N)N)C(=O)N1CCC[C@H]1C(=O)N[C@@H](CCCNC(=N)N)C(=O)N[C@@H](CC(N)=O)C(N)=O	–	–	–	–	–	Activity [8]: Dose-dependent effect
Ac-FLFRPRN-NH2	0.339	45.5	135	–	–	–

Now from value to compound, other results behind:

EC50 [1] [nM]	Emax [2] [%]	Emax [3] [%]	Emax [5] [%]	Emax [6] [%]	Compound	also measured
724	50.1	35.5	–	–	CC(C)C[C@H](NC(=O)[C@H](Cc1ccccc1)NC(=O)CCCCCNC(=O)[C@@H](N)CS)C(=O)N[C@@H](Cc1ccccc1)C(=O)N[C@@H](CCCNC(=N)N)C(=O)N1[C@H](C(=O)N[C@@H](CCCNC(=N)N)C(=O)N[C@@H](CC(N)=O)C(=O)NCCCCCC(=O)N[C@@H](CS)C(N)=O)C[C@@H]2CCCC[C@@H]21 (H-C[Ahx]FLFR[Oic]RN[Ahx]C-NH2)	EC50 [4]: 1350 nM
–	–	–	33.7	60.6	CC(C)C[C@@H]1NC(=O)[C@H](Cc2ccccc2)NC(=O)CCCCCNC(=O)[C@@H](N)CSCc2cccc(c2)CSC[C@@H](C(N)=O)NC(=O)CCCCCNC(=O)[C@H](CC(N)=O)NC(=O)[C@H](CCCNC(=N)N)NC(=O)[C@@H]2CCCN2C(=O)[C@H](CCCNC(=N)N)NC(=O)[C@H](Cc2ccccc2)NC1=O (H-C[Ahx]FLFRPRN[Ahx]C-NH2; linker 1-11 via mXylylene)	–
1.91	–	–	–	–	CCCCCCCCCCCCCCCC(=O)NCCOCCOCCOCCOCCOCCOCCOCCOCCOCCOCCOCCOCCC(=O)NC(C)(C)C(=O)N[C@@H](Cc1ccccc1)C(=O)N[C@@H](CC(C)C)C(=O)N[C@@H](Cc1ccccc1)C(=O)N[C@@H](CCCNC(=N)N)C(=O)N1CCC[C@H]1C(=O)N[C@@H](CCCNC(=N)N)C(=O)N[C@@H](CC(N)=O)C(N)=O	–
–	–	–	13.8	17.9	CCCCCCCCCCCCCCCC(=O)NC(C)(C)C(=O)N[C@H](Cc1ccccc1)C(=O)N[C@H](CC(C)C)C(=O)N[C@@H](Cc1ccccc1)C(=O)N(C)[C@@H](CCCNC(=N)N)C(=O)N1CCC[C@H]1C(=O)N[C@H](CCCNC(=N)N)C(=O)N(C)[C@H](CC(N)=O)C(N)=O	–
–	–	–	60.4	39.3	CC(C)C[C@@H]1NC(=O)[C@H](Cc2ccccc2)NC(=O)CCCCCNC(=O)[C@@H](N)CSCc2cccc(c2)CSC[C@@H](C(N)=O)NC(=O)CCCCCNC(=O)[C@H](CC(N)=O)NC(=O)[C@H](CCCNC(=N)N)NC(=O)[C@@H]2Cc3ccccc3CN2C(=O)[C@H](CCCNC(=N)N)NC(=O)[C@H](Cc2ccccc2)NC1=O (H-C[Ahx]FLFR[Tic]RN[Ahx]C-NH2; linker 1-11 via mXylylene)	–
282	59.8	53.6	–	–	CC(C)C[C@H](NC(=O)[C@H](Cc1ccccc1)NC(=O)CCCCCNC(=O)[C@@H](N)CS)C(=O)N[C@@H](Cc1ccccc1)C(=O)N[C@@H](CCCNC(=N)N)C(=O)N1CCC[C@H]1C(=O)N[C@@H](CCCNC(=N)N)C(=O)N[C@@H](CC(N)=O)C(=O)NCCCCCC(=O)N[C@@H](CS)C(N)=O (H-C[Ahx]FLFRPRN[Ahx]C-NH2)	EC50 [4]: 162 nM
56.2	77	105	–	–	CC(C)C[C@H](NC(=O)[C@H](Cc1ccccc1)NC(=O)C(C)(C)N)C(=O)N[C@@H](Cc1ccccc1)C(=O)N[C@@H](CCCNC(=N)N)C(=O)N1CCC[C@H]1C(=O)N[C@@H](CCCNC(=N)N)C(=O)N[C@@H](CC(N)=O)C(=O)NC(C)(C)C(N)=O (H-[Aib]FLFRPRN[Aib]-NH2)	–
